Measured values: PubChem BioAssay
Values without a mark were called inactive.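 How the source made its calls, unless noted: active means growth inhibition above 25% in both replicates, a cutoff set 3 SD above the mean; inconclusive means above 25% in only one replicate; inactive means the rest.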

Experiment: growth suppression of yeast trafficking mutant, preliminary HTS, modulators of trafficking downstream of Golgi apparatus project, 1536-format plate, OD 615 nm (AID 637; in the data active means inhibition above about 30%)
Conditions: yeast transport mutant growth, absorbance 615 nm, 18 h; active compounds read high

SMILES | inhibition [%]
CCCc1cc(C(=O)Nc2ccccc2SC)no1 | 5.67
Cc1ccc(C(=O)OCC(=O)Nc2ccc3c(c2)OCO3)o1 | -5.87
COC(=O)C(C#N)C(=C1C(=O)CC(C)(C)CC1=O)c1ccc(O)cc1 (stereo not given) | -1.17
COC(=O)c1cc(OC)c(OC)cc1NC(=O)c1ccc(Br)o1 | 3
COc1cccc(NC(=O)CSc2nnc(Cc3cccn3C)n2-c2ccc(F)cc2)c1 | -8
CCOc1ccc(N(CC(=O)OC)S(=O)(=O)c2ccc(OC)c(OC)c2)cc1 | -4.83
COC(=O)C1=C(C)NC(C)=C(C(=O)OC)C1C1CC=CCC1 (stereo not given) | 6.89
CCCCCn1c(=O)[nH]c2cc(C(=O)NCCN3CCOCC3)ccc2c1=O | 0.33
COc1ccccc1OCC(=O)N1CCN(c2ccccc2OC)CC1 | -2.7
COc1cccc(-c2nc(CS(=O)(=O)CC(=O)N3CCN(c4ccccn4)CC3)c(C)o2)c1 | 3.61
CC1C(=O)C(C)C(c2cccs2)NC1c1cccs1 (stereo not given) | 2.42
COc1ccc(N2C(=O)CCC(C(=O)N3CCCCC3)C2c2ccc(OC)c(OC)c2)cc1 (stereo not given) | -1.11
COc1cccc(NC(=O)c2nc3nc(C)cc(C(F)F)n3n2)c1 | 4.5
O=C(NCCN1CCOCC1)c1ccc2c(c1)N(Cc1ccccc1F)C(=O)CS2 | 1.59
CCn1cc(C(=O)NCc2ccccc2OC)c(=O)c2cc(S(=O)(=O)N(C)C)ccc21 | 0.17
CC1Cn2c(nnc2-c2ccc(F)cc2)S1 (stereo not given) | -4
COc1ccc(NC(=O)CN(c2ccc(C(C)C)cc2)S(=O)(=O)c2c(C)noc2C)cc1OC | -2.17
Cc1cc(C)c(C(=O)Nc2ccc(S(=O)(=O)Nc3onc(C)c3C)cc2)c(C)c1 | -1.48
COc1ccc(C2CC(c3ccco3)n3ncnc3N2)cc1 (stereo not given) | -8.5
CCCCn1c(CN2CCN(c3ccccc3)CC2)nc2c1c(=O)n(C)c(=O)n2C | -3.67

SMILES | inhibition [%]
Cc1ccccc1NC(=O)C1CCCN(S(=O)(=O)c2cnc[nH]2)C1 (stereo not given) | 3.33
CCOC(=O)C1CCCN(C(=O)c2cn(C)c(=O)c3cc(OC)c(OC)cc23)C1 (stereo not given) | 4.43
O=C(C1CCN(S(=O)(=O)c2cccc3cccnc23)CC1)N1CCN(C2CCCCC2)CC1 | -0.49
Cc1nnc2n(-c3ccc(Cl)cc3)c(=O)c3c4c(sc3n12)CN(C)CC4 | -4.1
COc1ccc(OC)c(NC(=O)c2nnn(Cc3ccc(Br)cc3F)c2N)c1 | -0.49
CCCOc1ccc2ccccc2c1/C=N/n1cnnc1 | 2.67
CCOC(=O)C(C)(C)Sc1nc2c(cnn2-c2ccc(Cl)cc2)c(=O)[nH]1 | 2.5
Cc1cccc(N2C(=O)CC(N3CCN(c4cccc(C(F)(F)F)c4)CC3)C2=O)c1 (stereo not given) | -9
CC(=O)N1c2c(cc(Br)cc2S(=O)(=O)N2CCN(c3ccccn3)CC2)CC1C (stereo not given) | 24.6
O=C(O)c1ccc2c(c1)C(=O)N(c1ccc(Cl)cn1)C2=O | 0.33
CC(=O)c1sc(NC(=O)C2COc3ccccc3O2)nc1C (stereo not given) | 3.5
COc1ccc(OC)c2[nH]c(=O)c(CCNC(=O)C(C)C)cc12 | 1.83
COc1ccc(NC(=O)c2cc(C3CC3)on2)c(OC)c1 | 1.17
Cc1noc(C(=O)Nc2ccc3c(c2)OCO3)c1Cl | 1.67
CCC(CC)C(=O)NCCc1cc2ccc(C)cc2[nH]c1=O | 4.67
CCCS(=O)(=O)N1CCN(C(=O)c2cccnc2)CC1 | -3.77
CCCCn1c2c(c3ccccc31)CCc1nonc1-2 | -3.67
COc1ccc(-c2[nH]c(-c3cccc(OC)c3)nc2SCC(=O)NCc2ccco2)cc1 | -0.33
CC1=C(C(=O)OCc2ccccc2)C(c2ccco2)n2ncnc2N1 (stereo not given) | 2.67
Cc1c(C)n(C)c2ccc(C(=O)NCc3cccs3)cc12 | -4.59

Experiment: S. cerevisiae growth inhibition in permissive medium (OD615), pilot counter-assay for S. cerevisiae lifespan shortening project, permissive growth control (AID 705)
Conditions: OD615, 24 h, at 10 µM, active compounds read high
Method in brief: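 Timing: 24 h exposure, 30 °C / Material: Saccharomyces cerevisiae strain carrying genetically modified DeaD replicative-lifespan system / Signal: OD at 615 nm / Compound: 10 µM single dose, 0.25% DMSO / Medium: SC raffinose/galactose permissive medium / Evaluation: reduction in yeast growth (OD615)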

SMILES | growth inhibition [%]
CCCc1cc(C(=O)Nc2ccccc2SC)no1 | -11.4
Cc1ccc(C(=O)OCC(=O)Nc2ccc3c(c2)OCO3)o1 | -4.63
COC(=O)C(C#N)C(=C1C(=O)CC(C)(C)CC1=O)c1ccc(O)cc1 (stereo not given) | -1.85
COC(=O)c1cc(OC)c(OC)cc1NC(=O)c1ccc(Br)o1 | -14.5
COc1cccc(NC(=O)CSc2nnc(Cc3cccn3C)n2-c2ccc(F)cc2)c1 | 0.385
CCOc1ccc(N(CC(=O)OC)S(=O)(=O)c2ccc(OC)c(OC)c2)cc1 | -11.6
COC(=O)C1=C(C)NC(C)=C(C(=O)OC)C1C1CC=CCC1 (stereo not given) | -3.42
CCCCCn1c(=O)[nH]c2cc(C(=O)NCCN3CCOCC3)ccc2c1=O | -26.4
COc1ccccc1OCC(=O)N1CCN(c2ccccc2OC)CC1 | -3.77
COc1cccc(-c2nc(CS(=O)(=O)CC(=O)N3CCN(c4ccccn4)CC3)c(C)o2)c1 | 0.71
CC1C(=O)C(C)C(c2cccs2)NC1c1cccs1 (stereo not given) | -1.82
COc1ccc(N2C(=O)CCC(C(=O)N3CCCCC3)C2c2ccc(OC)c(OC)c2)cc1 (stereo not given) | -0.77
COc1cccc(NC(=O)c2nc3nc(C)cc(C(F)F)n3n2)c1 | -11.3
O=C(NCCN1CCOCC1)c1ccc2c(c1)N(Cc1ccccc1F)C(=O)CS2 | 7.73
CCn1cc(C(=O)NCc2ccccc2OC)c(=O)c2cc(S(=O)(=O)N(C)C)ccc21 | -8.34
CC1Cn2c(nnc2-c2ccc(F)cc2)S1 (stereo not given) | -9.71
COc1ccc(NC(=O)CN(c2ccc(C(C)C)cc2)S(=O)(=O)c2c(C)noc2C)cc1OC | -14.5
Cc1cc(C)c(C(=O)Nc2ccc(S(=O)(=O)Nc3onc(C)c3C)cc2)c(C)c1 | -15
COc1ccc(C2CC(c3ccco3)n3ncnc3N2)cc1 (stereo not given) | -4.26
CCCCn1c(CN2CCN(c3ccccc3)CC2)nc2c1c(=O)n(C)c(=O)n2C | -4.55

SMILES | growth inhibition [%]
Cc1ccccc1NC(=O)C1CCCN(S(=O)(=O)c2cnc[nH]2)C1 (stereo not given) | -1.35
CCOC(=O)C1CCCN(C(=O)c2cn(C)c(=O)c3cc(OC)c(OC)cc23)C1 (stereo not given) | -11.5
O=C(C1CCN(S(=O)(=O)c2cccc3cccnc23)CC1)N1CCN(C2CCCCC2)CC1 | 6.08
Cc1nnc2n(-c3ccc(Cl)cc3)c(=O)c3c4c(sc3n12)CN(C)CC4 | -4.76
COc1ccc(OC)c(NC(=O)c2nnn(Cc3ccc(Br)cc3F)c2N)c1 | -0.51
CCCOc1ccc2ccccc2c1/C=N/n1cnnc1 | -0.81
CCOC(=O)C(C)(C)Sc1nc2c(cnn2-c2ccc(Cl)cc2)c(=O)[nH]1 | -5.47
Cc1cccc(N2C(=O)CC(N3CCN(c4cccc(C(F)(F)F)c4)CC3)C2=O)c1 (stereo not given) | -12.6
CC(=O)N1c2c(cc(Br)cc2S(=O)(=O)N2CCN(c3ccccn3)CC2)CC1C (stereo not given) | 6.66
O=C(O)c1ccc2c(c1)C(=O)N(c1ccc(Cl)cn1)C2=O | -12.8
CC(=O)c1sc(NC(=O)C2COc3ccccc3O2)nc1C (stereo not given) | -8.75
COc1ccc(OC)c2[nH]c(=O)c(CCNC(=O)C(C)C)cc12 | -3.17
COc1ccc(NC(=O)c2cc(C3CC3)on2)c(OC)c1 | 4.41
Cc1noc(C(=O)Nc2ccc3c(c2)OCO3)c1Cl | -0.74
CCC(CC)C(=O)NCCc1cc2ccc(C)cc2[nH]c1=O | 1.09
CCCS(=O)(=O)N1CCN(C(=O)c2cccnc2)CC1 | -8.47
CCCCn1c2c(c3ccccc31)CCc1nonc1-2 | -8.86
COc1ccc(-c2[nH]c(-c3cccc(OC)c3)nc2SCC(=O)NCc2ccco2)cc1 | -9.19
CC1=C(C(=O)OCc2ccccc2)C(c2ccco2)n2ncnc2N1 (stereo not given) | 3.25
Cc1c(C)n(C)c2ccc(C(=O)NCc3cccs3)cc12 | -23.4
